Experimental data taken from ChEMBL document CHEMBL1165965, “Synthesis and structure-activity relationships of 1,2,3,4-tetrahydropyrido[2,3-b]pyrazines as potent and selective inhibitors of the anaplastic lymphoma kinase” (Bioorg Med Chem, 2010).

How the values were obtained:
[1] = target: Dual specificity mitogen-activated protein kinase kinase 1 (Homo sapiens) (UniProt Q02750); assay: Inhibition of MEK1 at 1 uM
[2] = target: T1, Phosphatidylinositol 3-kinase C2 domain-containing subunit gamma (Homo sapiens) (UniProt O75747); assay: Inhibition of PIK3C2G at 1 uM
T1 sequence (whole entry): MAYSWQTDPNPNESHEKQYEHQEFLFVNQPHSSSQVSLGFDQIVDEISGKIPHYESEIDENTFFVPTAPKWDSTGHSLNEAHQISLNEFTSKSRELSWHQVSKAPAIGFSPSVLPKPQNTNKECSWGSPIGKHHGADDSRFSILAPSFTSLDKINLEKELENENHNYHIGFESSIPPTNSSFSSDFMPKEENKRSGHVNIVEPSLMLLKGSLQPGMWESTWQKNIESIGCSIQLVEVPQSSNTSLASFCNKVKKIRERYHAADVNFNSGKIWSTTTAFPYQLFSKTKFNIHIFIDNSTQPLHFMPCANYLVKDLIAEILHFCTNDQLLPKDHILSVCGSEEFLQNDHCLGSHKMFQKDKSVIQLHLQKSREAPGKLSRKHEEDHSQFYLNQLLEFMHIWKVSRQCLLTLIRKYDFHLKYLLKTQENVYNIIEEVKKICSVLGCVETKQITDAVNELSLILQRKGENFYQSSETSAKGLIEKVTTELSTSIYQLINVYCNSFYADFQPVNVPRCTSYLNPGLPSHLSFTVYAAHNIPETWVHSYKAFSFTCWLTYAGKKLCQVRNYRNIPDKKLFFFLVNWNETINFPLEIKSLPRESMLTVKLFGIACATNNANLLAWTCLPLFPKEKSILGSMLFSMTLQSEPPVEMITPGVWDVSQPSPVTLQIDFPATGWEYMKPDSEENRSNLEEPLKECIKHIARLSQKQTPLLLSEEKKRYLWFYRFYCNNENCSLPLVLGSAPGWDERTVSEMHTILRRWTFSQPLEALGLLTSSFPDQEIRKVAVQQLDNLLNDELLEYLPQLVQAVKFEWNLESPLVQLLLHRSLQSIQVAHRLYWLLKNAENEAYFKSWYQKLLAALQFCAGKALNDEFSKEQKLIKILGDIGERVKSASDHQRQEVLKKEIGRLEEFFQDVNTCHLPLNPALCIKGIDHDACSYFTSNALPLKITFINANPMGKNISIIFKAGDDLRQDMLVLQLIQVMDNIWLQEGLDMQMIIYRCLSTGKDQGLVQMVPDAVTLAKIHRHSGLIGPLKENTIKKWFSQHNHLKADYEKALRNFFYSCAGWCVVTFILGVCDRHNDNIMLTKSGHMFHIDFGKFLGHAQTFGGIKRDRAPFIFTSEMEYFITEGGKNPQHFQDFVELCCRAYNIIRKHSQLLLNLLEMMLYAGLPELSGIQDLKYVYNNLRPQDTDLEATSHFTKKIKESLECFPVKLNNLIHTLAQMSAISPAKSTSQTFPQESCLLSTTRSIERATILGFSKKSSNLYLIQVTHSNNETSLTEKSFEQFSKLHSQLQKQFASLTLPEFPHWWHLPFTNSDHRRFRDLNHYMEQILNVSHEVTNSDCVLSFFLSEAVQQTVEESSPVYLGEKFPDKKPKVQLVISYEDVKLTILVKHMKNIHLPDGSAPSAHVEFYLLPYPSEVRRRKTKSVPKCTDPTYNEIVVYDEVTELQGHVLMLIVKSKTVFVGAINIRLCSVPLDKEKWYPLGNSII

[3] = target: Phosphatidylinositol 4,5-bisphosphate 3-kinase catalytic subunit beta isoform (Homo sapiens) (UniProt P42338); assay: Inhibition of PIK3CB at 1 uM
[4] = target: Protein kinase C theta type (Homo sapiens) (UniProt Q04759); assay: Inhibition of PRKCQ at 1 uM
[5] = target: TRAF2 and NCK-interacting protein kinase (Homo sapiens) (UniProt Q9UKE5); assay: Inhibition of TNIK at 1 uM
Outline: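 Single-concentration screen on the Ambit KINOMEscan platform, run against a panel of 250–400 kinases. Per-kinase inhibition was also summarized as S(90), the fraction of kinases inhibited by more than 90%.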

[6] = target: T2, Serine/threonine-protein kinase DCLK1 (Homo sapiens) (UniProt O15075); assay: Inhibition of DCAMKL1 at 1 uM
T2 sequence (whole entry): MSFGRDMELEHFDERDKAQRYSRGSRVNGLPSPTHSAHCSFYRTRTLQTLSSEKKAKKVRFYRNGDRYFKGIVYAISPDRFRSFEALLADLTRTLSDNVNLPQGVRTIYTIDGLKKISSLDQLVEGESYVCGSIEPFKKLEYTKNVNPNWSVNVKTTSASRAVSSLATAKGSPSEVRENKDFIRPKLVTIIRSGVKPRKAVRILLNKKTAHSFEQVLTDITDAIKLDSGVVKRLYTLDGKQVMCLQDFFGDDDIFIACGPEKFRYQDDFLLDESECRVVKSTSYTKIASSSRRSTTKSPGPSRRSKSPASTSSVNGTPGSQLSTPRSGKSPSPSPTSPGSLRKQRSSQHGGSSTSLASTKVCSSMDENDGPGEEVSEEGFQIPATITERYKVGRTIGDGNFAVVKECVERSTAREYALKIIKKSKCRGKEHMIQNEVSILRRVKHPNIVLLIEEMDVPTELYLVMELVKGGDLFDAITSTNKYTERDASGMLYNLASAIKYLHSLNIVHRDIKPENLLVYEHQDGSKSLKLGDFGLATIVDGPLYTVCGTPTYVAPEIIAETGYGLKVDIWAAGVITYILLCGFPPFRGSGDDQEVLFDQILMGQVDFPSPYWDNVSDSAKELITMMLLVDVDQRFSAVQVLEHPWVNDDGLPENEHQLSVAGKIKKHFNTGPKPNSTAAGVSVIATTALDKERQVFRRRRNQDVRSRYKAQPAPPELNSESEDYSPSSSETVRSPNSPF

[7] = target: Receptor tyrosine-protein kinase erbB-3 (Homo sapiens) (UniProt P21860); assay: Inhibition of ERBB3 at 1 uM
Sequence of Receptor tyrosine-protein kinase erbB-3 (Homo sapiens) (P21860 whole entry): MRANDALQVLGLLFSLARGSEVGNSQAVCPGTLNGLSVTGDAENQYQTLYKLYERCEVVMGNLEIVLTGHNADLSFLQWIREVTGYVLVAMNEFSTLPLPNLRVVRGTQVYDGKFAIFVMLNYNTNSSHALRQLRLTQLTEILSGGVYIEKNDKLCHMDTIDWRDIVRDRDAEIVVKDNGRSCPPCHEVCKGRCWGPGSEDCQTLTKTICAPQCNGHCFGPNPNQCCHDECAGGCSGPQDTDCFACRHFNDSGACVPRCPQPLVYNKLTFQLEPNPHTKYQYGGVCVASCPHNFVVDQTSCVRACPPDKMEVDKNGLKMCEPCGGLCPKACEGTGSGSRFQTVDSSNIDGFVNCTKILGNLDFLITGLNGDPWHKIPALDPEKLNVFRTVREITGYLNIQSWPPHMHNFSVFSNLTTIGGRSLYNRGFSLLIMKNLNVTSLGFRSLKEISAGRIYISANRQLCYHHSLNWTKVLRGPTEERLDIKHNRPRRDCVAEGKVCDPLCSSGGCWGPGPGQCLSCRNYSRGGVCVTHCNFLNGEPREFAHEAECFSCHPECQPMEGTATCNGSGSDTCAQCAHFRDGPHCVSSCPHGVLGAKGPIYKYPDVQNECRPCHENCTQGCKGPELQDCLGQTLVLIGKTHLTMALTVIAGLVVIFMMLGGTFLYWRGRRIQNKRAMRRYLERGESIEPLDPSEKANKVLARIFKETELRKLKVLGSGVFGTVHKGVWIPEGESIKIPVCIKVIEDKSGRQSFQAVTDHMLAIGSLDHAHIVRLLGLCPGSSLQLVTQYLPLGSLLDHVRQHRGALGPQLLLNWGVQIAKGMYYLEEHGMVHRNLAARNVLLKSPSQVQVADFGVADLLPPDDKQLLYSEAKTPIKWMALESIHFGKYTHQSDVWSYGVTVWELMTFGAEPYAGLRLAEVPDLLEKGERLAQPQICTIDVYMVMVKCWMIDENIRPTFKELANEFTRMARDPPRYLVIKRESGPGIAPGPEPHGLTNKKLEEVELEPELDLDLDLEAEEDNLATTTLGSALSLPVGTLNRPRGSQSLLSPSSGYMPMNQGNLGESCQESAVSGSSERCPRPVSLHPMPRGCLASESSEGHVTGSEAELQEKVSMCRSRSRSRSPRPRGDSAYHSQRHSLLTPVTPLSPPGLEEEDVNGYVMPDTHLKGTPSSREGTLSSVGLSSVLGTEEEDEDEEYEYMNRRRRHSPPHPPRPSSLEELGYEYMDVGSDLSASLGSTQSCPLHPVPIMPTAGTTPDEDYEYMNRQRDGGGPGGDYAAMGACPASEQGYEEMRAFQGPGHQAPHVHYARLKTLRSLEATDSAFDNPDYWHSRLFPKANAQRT

Sequence of Dual specificity mitogen-activated protein kinase kinase 1 (Homo sapiens) (Q02750 whole entry, the tested form may be a part): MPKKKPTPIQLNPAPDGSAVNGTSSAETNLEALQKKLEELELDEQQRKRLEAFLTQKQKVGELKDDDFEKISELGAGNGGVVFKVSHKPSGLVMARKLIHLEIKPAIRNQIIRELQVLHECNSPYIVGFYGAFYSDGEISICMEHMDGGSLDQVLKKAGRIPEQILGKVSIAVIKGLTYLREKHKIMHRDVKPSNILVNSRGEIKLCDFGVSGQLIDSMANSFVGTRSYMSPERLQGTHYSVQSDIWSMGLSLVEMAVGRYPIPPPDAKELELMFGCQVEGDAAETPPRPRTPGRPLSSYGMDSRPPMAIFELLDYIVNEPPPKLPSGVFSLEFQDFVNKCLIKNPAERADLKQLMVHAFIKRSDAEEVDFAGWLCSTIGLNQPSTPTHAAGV
Sequence of Phosphatidylinositol 4,5-bisphosphate 3-kinase catalytic subunit beta isoform (Homo sapiens) (P42338 whole entry, looked up, canonical isoform): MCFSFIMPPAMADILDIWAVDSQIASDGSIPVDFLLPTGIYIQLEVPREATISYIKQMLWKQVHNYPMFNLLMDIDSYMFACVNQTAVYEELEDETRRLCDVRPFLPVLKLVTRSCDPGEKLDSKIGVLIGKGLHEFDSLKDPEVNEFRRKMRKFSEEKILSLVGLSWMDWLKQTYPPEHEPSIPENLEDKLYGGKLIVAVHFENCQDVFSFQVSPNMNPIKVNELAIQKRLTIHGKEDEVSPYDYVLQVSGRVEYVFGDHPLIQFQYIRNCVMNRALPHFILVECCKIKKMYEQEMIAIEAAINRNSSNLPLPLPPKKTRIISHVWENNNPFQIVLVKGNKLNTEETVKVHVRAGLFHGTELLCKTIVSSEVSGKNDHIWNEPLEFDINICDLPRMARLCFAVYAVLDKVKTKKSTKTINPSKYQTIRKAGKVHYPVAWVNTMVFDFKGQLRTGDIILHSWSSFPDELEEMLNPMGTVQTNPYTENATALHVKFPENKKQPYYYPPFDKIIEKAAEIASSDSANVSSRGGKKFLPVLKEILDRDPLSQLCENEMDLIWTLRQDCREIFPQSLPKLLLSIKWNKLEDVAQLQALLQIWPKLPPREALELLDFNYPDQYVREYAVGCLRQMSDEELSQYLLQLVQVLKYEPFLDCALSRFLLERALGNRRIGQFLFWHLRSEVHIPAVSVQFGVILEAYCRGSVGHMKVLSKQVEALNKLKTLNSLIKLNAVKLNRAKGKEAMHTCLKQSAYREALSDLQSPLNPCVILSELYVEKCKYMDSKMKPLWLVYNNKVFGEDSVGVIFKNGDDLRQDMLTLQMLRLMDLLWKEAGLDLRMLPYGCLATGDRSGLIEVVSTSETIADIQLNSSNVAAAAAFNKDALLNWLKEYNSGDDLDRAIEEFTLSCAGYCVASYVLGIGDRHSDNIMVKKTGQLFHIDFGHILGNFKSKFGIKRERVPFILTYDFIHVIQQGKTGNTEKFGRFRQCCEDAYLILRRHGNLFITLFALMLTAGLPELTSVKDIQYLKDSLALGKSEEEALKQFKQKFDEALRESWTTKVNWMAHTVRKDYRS
Sequence of Protein kinase C theta type (Homo sapiens) (Q04759 whole entry, looked up): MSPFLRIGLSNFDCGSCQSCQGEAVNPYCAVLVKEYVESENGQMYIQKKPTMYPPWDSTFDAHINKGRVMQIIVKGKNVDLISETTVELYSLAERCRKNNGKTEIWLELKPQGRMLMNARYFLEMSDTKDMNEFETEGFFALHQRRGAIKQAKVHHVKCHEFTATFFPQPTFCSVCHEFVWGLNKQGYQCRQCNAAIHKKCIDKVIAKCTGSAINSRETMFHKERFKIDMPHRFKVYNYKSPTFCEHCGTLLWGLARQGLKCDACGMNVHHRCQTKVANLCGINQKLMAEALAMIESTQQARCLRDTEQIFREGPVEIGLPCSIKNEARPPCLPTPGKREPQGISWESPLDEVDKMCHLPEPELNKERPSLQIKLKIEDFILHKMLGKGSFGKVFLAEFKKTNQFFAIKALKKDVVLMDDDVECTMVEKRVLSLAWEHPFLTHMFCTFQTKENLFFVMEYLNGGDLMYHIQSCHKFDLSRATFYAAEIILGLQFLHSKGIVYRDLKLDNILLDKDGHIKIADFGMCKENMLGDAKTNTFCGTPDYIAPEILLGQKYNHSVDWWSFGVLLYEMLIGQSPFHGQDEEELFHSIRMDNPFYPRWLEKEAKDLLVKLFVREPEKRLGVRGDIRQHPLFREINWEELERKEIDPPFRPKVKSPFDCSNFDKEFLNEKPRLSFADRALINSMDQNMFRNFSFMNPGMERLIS
Sequence of TRAF2 and NCK-interacting protein kinase (Homo sapiens) (Q9UKE5 whole entry, looked up): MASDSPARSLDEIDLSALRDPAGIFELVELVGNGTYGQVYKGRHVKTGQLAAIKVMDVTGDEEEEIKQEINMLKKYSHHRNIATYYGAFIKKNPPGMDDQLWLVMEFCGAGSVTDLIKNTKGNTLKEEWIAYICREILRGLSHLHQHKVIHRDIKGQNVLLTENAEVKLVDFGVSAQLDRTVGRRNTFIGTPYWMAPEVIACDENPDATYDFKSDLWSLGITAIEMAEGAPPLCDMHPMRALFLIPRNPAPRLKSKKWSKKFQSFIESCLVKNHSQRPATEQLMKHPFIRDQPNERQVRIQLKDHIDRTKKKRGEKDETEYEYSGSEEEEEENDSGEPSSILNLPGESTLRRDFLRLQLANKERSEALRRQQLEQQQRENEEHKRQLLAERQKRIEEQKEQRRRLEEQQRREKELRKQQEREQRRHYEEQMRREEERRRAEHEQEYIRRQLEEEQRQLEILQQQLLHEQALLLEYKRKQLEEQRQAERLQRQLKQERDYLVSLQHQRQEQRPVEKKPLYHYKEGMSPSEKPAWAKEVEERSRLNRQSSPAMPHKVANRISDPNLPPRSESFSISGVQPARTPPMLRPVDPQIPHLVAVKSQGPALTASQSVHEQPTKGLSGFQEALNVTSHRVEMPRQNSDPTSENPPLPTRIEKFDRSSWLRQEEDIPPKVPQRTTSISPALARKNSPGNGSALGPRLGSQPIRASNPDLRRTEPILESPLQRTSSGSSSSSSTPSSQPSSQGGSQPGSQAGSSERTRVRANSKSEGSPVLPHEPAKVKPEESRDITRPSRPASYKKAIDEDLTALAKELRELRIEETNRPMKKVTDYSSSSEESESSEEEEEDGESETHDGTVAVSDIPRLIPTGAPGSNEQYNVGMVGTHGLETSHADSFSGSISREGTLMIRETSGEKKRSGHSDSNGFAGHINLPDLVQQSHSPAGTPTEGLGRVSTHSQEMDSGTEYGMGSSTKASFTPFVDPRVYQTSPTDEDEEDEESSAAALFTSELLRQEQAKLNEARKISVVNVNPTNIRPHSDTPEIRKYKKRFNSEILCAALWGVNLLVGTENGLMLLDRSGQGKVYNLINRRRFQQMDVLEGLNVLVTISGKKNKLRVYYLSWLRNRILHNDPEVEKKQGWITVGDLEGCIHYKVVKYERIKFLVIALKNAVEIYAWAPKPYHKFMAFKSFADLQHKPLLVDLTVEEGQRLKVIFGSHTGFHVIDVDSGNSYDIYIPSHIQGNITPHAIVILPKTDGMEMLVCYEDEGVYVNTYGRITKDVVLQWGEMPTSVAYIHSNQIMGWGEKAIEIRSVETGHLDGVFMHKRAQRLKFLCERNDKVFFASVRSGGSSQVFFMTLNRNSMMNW

CN1CCN(c2ccc(-c3cnc4c(c3)N(Cc3cc(Cl)ccc3Cl)CCN4)cn2)CC1
inhibition [1]: < 50% | inhibition [2]: < 50% | inhibition [3]: < 50% | inhibition [4]: < 50% | inhibition [5]: < 50% | inhibition [6]: 90% | inhibition [7]: < 50%

CN1CCN(c2ccc(-c3cnc4c(c3)N(Cc3cc(Cl)ccc3C(F)(F)F)CCN4)cn2)CC1
inhibition [1]: < 50% | inhibition [2]: < 50% | inhibition [3]: < 50% | inhibition [4]: < 50% | inhibition [5]: < 50% | inhibition [6]: 91% | inhibition [7]: < 50%

CN1CCN(c2ccc(-c3cnc4c(c3)N(Cc3c(F)ccc(F)c3Cl)CCN4)cn2)CC1
inhibition [1]: < 50% | inhibition [2]: < 50% | inhibition [3]: < 50% | inhibition [4]: < 50% | inhibition [5]: 82% | inhibition [6]: < 50% | inhibition [7]: < 50%

O=C(c1ccc(-c2cnc3c(c2)N(Cc2cc(Cl)ccc2C(F)(F)F)CCN3)cc1)N1CCC(N2CCCC2)CC1
inhibition [5]: < 50%

COC1CCN(C(=O)c2ccc(-c3cnc4c(c3)N(Cc3cc(Cl)ccc3C(F)(F)F)CCN4)cc2)CC1
inhibition [5]: < 50%

FC(F)(F)c1ccc(Cl)cc1CN1CCNc2ncc(-c3ccnc(N4CCNCC4)c3)cc21
inhibition [1]: < 50% | inhibition [2]: < 50% | inhibition [3]: < 50% | inhibition [4]: < 50% | inhibition [5]: < 50% | inhibition [6]: 98% | inhibition [7]: < 50%

CN1CCN(c2ccc(-c3cnc4c(c3)N(Cc3cc(F)ccc3F)CCN4)cn2)CC1
inhibition [1]: < 50% | inhibition [2]: < 50% | inhibition [3]: < 50% | inhibition [4]: < 50% | inhibition [5]: < 50% | inhibition [6]: 94% | inhibition [7]: < 50%

O=C(c1ccc(-c2cnc3c(c2)N(Cc2cc(Cl)ccc2C(F)(F)F)CCN3)cc1)N1CCCCC1
inhibition [5]: < 50%

CC(=O)N1CCN(c2cc(-c3cnc4c(c3)N(Cc3cc(Cl)ccc3C(F)(F)F)CCN4)ccn2)CC1
inhibition [1]: < 50% | inhibition [2]: < 50% | inhibition [3]: < 50% | inhibition [4]: < 50% | inhibition [5]: < 50% | inhibition [6]: < 50% | inhibition [7]: < 50%

O=C(O)c1ccc(-c2cnc3c(c2)N(Cc2cc(Cl)ccc2C(F)(F)F)CCN3)cc1
inhibition [5]: < 50%
